Test system: Felis catus
Assay: Reduction of the integrated electromyographic response by 50% in cat after intravenous administration
Type: functional
Outline: (§1)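 Intercollicular decerebration of cats (midbrain sectioned between colliculi) under halothane, anesthesia then stopped; ≥1 h later, integrated EMG of quadriceps recorded in response to controlled stretches. Drug infused iv in saline in graded doses, stretch response repeated; dose (μmol/kg iv) reducing stretch response by 50% determined.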
In the case of `CC(=O)c1ccc2c(c1)C(O)(CC(C)CN(C)C)c1ccccc1S2` (stereo not given), the “Activity A” value is reported as 3.17 µM/kg.
With `CCC(=O)c1ccc2c(c1)/C(=C\C(C)CN(C)C)c1cc(Cl)ccc1S2` (stereo not given) the “Activity A” value was 1.3 µM/kg.
With `CC(C)C(=O)c1ccc2c(c1)/C(=C\CCN(C)C)c1ccccc1S2` the “Activity A” value was 0.4 µM/kg.
For `CCC(=O)c1ccc2c(c1)C(CCCN(C)C)c1cc(Cl)ccc1S2` (stereo not given), the “Activity A” value was 6.17 µM/kg.
With `CCCC(=O)c1ccc2c(c1)/C(=C\CCN(C)C)c1ccccc1S2` the “Activity A” value was 1.5 µM/kg.
In the case of `CCCCC(=O)c1ccc2c(c1)/C(=C\CCN(C)C)c1ccccc1S2`, the “Activity A” value is reported as 1.35 µM/kg.
In the case of `CC(=O)c1ccc2c(c1)/C(=C\CCN(C)C)c1cc(Cl)ccc1S2` (stereo in doubt; 33) [listing 1 of 2 here], the “Activity A” value is reported as 0.53 µM/kg.
For `CC(=O)c1ccc2c(c1)/C(=C\C(C)CN(C)C)c1ccccc1S2` (stereo not given), the “Activity A” value was 1.31 µM/kg.
For `CC(=O)c1ccc2c(c1)C(CC(C)CN(C)C)c1ccccc1S2` (stereo not given), the “Activity A” value was 2.08 µM/kg.
For `CCC(=O)c1ccc2c(c1)/C(=C\CCN(C)C)c1ccccc1S2` (stereo in doubt; 36) [listing 1 of 2 here], the “Activity A” value was 0.15 µM/kg.
For `CCC(=O)c1ccc2c(c1)/C(=C\CCN(C)C)c1cc(Cl)ccc1S2`, the “Activity A” value was 1.08 µM/kg.
In the case of `CCC(=O)c1ccc2c(c1)C(O)(CC1CCN(C)CC1)c1ccccc1S2` (stereo not given), the “Activity A” value is reported as 19.39 µM/kg.
For `CC(=O)c1ccc2c(c1)/C(=C\C(C)CN(C)C)c1cc(Cl)ccc1S2` (stereo not given), the “Activity A” value was 1.19 µM/kg.
In the case of `CCC(=O)c1ccc2c(c1)/C(=C\C(C)CN1CCOCC1)c1ccccc1S2` (stereo not given), the “Activity A” value is reported as 6.5 µM/kg.
For `CCC(=O)c1ccc2c(c1)C(=C1CCN(C)CC1)c1ccccc1S2`, the “Activity A” value was 0.68 µM/kg.

Test system: Felis catus
Assay: Dose of compound to reduce the integrated electromyographic response by 50% in cat after intravenous administration; value from second experiment.
Type: functional
Outline: as §1
In the case of `CC(=O)c1ccc2c(c1)C(O)(CC(C)CN(C)C)c1ccccc1S2` (stereo not given), the “Activity A” value is reported as greater than 21.18 µM/kg.

Test system: Felis catus
Assay: Reduction of the integrated electromyographic response by 50% in cat after peroral administration
Type: functional
For `CCC(=O)c1ccc2c(c1)/C(=C\C(C)CN(C)C)c1cc(Cl)ccc1S2` (stereo not given), the “Activity B” value was greater than 9.3 µM/kg.
For `CC(=O)c1ccc2c(c1)/C(=C\CCN(C)C)c1cc(Cl)ccc1S2` (stereo in doubt; 33) [listing 1 of 2 here], the “Activity B” value was greater than 5.4 µM/kg.
For `CC(=O)c1ccc2c(c1)C(CC(C)CN(C)C)c1ccccc1S2` (stereo not given), the “Activity B” value was greater than 13 µM/kg.
With `CCC(=O)c1ccc2c(c1)/C(=C\CCN(C)C)c1ccccc1S2` (stereo in doubt; 36) [listing 1 of 2 here] the “Activity B” value was 1.8 µM/kg.
For `CCC(=O)c1ccc2c(c1)/C(=C\CCN(C)C)c1cc(Cl)ccc1S2`, the “Activity B” value was greater than 9.6 µM/kg.

Test system: Felis catus
Assay: Dose of compound to reduce the integrated electromyographic response by 50% in cat after peroral administration; Range is 5.1-12.5
Type: functional
With `CCCC(=O)c1ccc2c(c1)/C(=C\CCN(C)C)c1ccccc1S2` the “Activity B” value was 5.1 µM/kg.

Test system: Mus musculus
Assay: Reduction of locomotor activity count to 50% of the control in mouse after oral administration
Type: functional
Outline: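 Mouse locomotor activity by Dews method, modified: drug given orally, activity measured for 5 min starting 1 h later. Dose (μmol/kg po) reducing locomotor activity count to 50% of control determined.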
`CCC(=O)c1ccc2c(c1)/C(=C\C(C)CN(C)C)c1cc(Cl)ccc1S2` (stereo not given) showed a Locomotor activity of 534 µM/kg.
Work on `CC(C)C(=O)c1ccc2c(c1)/C(=C\CCN(C)C)c1ccccc1S2` yielded a Locomotor activity of 89 µM/kg.
For `CCC(=O)c1ccc2c(c1)C(CCCN(C)C)c1cc(Cl)ccc1S2` (stereo not given), the Locomotor activity was 343 µM/kg.
With `CCCC(=O)c1ccc2c(c1)/C(=C\CCN(C)C)c1ccccc1S2` the Locomotor activity was greater than 501 µM/kg.
With `CC(=O)c1ccc2c(c1)/C(=C\CCN(C)C)c1cc(Cl)ccc1S2` (stereo in doubt; 33) [listing 1 of 2 here] the Locomotor activity was 89 µM/kg.
With `CC(=O)c1ccc2c(c1)/C(=C\C(C)CN(C)C)c1ccccc1S2` (stereo not given) the Locomotor activity was 94 µM/kg.
Work on `CC(=O)c1ccc2c(c1)C(CC(C)CN(C)C)c1ccccc1S2` (stereo not given) yielded a Locomotor activity of 377 µM/kg.
For `CCC(=O)c1ccc2c(c1)/C(=C\CCN(C)C)c1ccccc1S2` (stereo in doubt; 36) [listing 1 of 2 here], the Locomotor activity was 120 µM/kg.
With `CCC(=O)c1ccc2c(c1)/C(=C\CCN(C)C)c1cc(Cl)ccc1S2` the Locomotor activity was 695 µM/kg.
`CCC(=O)c1ccc2c(c1)C(O)(CC1CCN(C)CC1)c1ccccc1S2` (stereo not given) showed a Locomotor activity greater than 485 µM/kg.
For `CC(=O)c1ccc2c(c1)/C(=C\C(C)CN(C)C)c1cc(Cl)ccc1S2` (stereo not given), the Locomotor activity was 192 µM/kg.
`CCC(=O)c1ccc2c(c1)/C(=C\C(C)CN1CCOCC1)c1ccccc1S2` (stereo not given) gave a Locomotor activity greater than 659 µM/kg.
Work on `CCC(=O)c1ccc2c(c1)C(=C1CCN(C)CC1)c1ccccc1S2` yielded a Locomotor activity of 96 µM/kg.

Test system: not listed separately
Assay: Ratio of motor activity and activity A
Type: functional
For `CC(=O)c1ccc2c(c1)/C(=C\CCN(C)C)c1cc(Cl)ccc1S2` (stereo in doubt; 32), the Ratio was 119.
With `CCC(=O)c1ccc2c(c1)/C(=C\CCN(C)C)c1ccccc1S2` (stereo in doubt; 36) [listing 2 of 2 here] the Ratio was 800.
In the case of `CCC(=O)c1ccc2c(c1)/C(=C\C(C)CN(C)C)c1cc(Cl)ccc1S2` (stereo not given), the Ratio is reported as 411.
In the case of `CC(C)C(=O)c1ccc2c(c1)/C(=C\CCN(C)C)c1ccccc1S2`, the Ratio is reported as 218.
Work on `CCC(=O)c1ccc2c(c1)C(CCCN(C)C)c1cc(Cl)ccc1S2` (stereo not given) yielded a Ratio of 56.
Compound `CCCC(=O)c1ccc2c(c1)/C(=C\CCN(C)C)c1ccccc1S2` has a Ratio of 334.
Work on `CC(=O)c1ccc2c(c1)/C(=C\C(C)CN(C)C)c1ccccc1S2` (stereo not given) yielded a Ratio of 72.
For `CC(=O)c1ccc2c(c1)/C(=C\CCN(C)C)c1cc(Cl)ccc1S2` (stereo in doubt; 33) [listing 2 of 2 here], the Ratio was 168.
`CC(=O)c1ccc2c(c1)C(CC(C)CN(C)C)c1ccccc1S2` (stereo not given) showed a Ratio of 181.
Compound `CCC(=O)c1ccc2c(c1)/C(=C\CCN(C)C)c1ccccc1S2` (stereo in doubt; 35) has a Ratio of 753.
With `CCC(=O)c1ccc2c(c1)/C(=C\CCN(C)C)c1cc(Cl)ccc1S2` the Ratio was 644.
In the case of `CCC(=O)c1ccc2c(c1)C(O)(CC1CCN(C)CC1)c1ccccc1S2` (stereo not given), the Ratio is reported as greater than 25.
In the case of `CC(=O)c1ccc2c(c1)/C(=C\C(C)CN(C)C)c1cc(Cl)ccc1S2` (stereo not given), the Ratio is reported as 161.
Work on `CCC(=O)c1ccc2c(c1)/C(=C\C(C)CN1CCOCC1)c1ccccc1S2` (stereo not given) yielded a Ratio greater than 101.
In the case of `CCC(=O)c1ccc2c(c1)C(=C1CCN(C)CC1)c1ccccc1S2`, the Ratio is reported as 141.

Reference: ChEMBL document CHEMBL1121598, “Acylthioxanthenes: agents which selectively reduce decerebrate rigidity in the cat” (1980)
